One test has as its system HL-60. The test is described as follows: Antitumor activity against human HL60 cells after 72 hrs by Calcein AM assay. As to conditions: HL-60, 72 h. In kind it is functional, cell-based. Put shortly:
(§1)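 Cells grown in DMEM at 37 °C under 5% CO2. Compounds added after 12 h preincubation in 96-well plates, final 0.5-170 μM, with 0.6% final DMSO, then 72 h exposure. Viable cells stained with Calcein AM for 1 h and read at 485/538 nm. IC50 (concentration lethal to 50% of cells) taken from dose-response curves. Run in quadruplicate.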

Another test relates to CCRF-CEM. The test can be described thus: Antitumor activity against human CEM cells after 72 hrs by Calcein AM assay. Type of test: functional, cell-based. Put shortly: as §1
A further test concerns K562. The test can be described thus: Antitumor activity against human K562 cells after 72 hrs by Calcein AM assay. As to conditions: K562, 72 h. In kind it is functional, cell-based. Put shortly:
as §1

Test [1] concerns Nicotiana tabacum. The test is described as follows: Cytokinin activity in tobacco assessed as stimulation of callus growth at 0.1 mmol/L relative to 6-Benzylaminopurine. In kind it is functional. Put shortly: (§2)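 Stimulation of tobacco callus growth. Compounds dissolved in DMSO, brought to 10^-3 M in water and diluted into medium (DMSO ≤0.2%). Range 10^-4 to 10^-8 M, five replicates per concentration, at least three independent repeats. Activity at the optimal concentration given relative to BAP's optimal response, taken as 100.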

A further test has as its system G-361. The test is described as follows: Antitumor activity against human G361 cells after 72 hrs by Calcein AM assay. In kind it is functional, cell-based. As to conditions: G-361, 72 h. Put shortly: as §1
For the next test, the system named is B16. The test can be described thus: Antitumor activity against mouse B16 cells after 72 hrs by Calcein AM assay. In kind it is functional, cell-based. The settings on record: B16, 72 h. Put shortly:
as §1

Test [2] can be described thus: Antitumor activity against human MCF cells after 72 hrs by Calcein AM assay. Type of test: functional, cell-based. Put shortly:
as §1

The subject of the next test is Amaranthus. The test is described as follows: Cytokinin activity in Amaranthus cotyledons assessed as dark induction of betacyanin synthesis at 0.1 mmol/L relative to 6-Benzylaminopurine. In kind it is functional. Put shortly:
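Dark induction of betacyanin in excised Amaranthus cotyledons. DMSO stock brought to 10^-3 M in water, diluted into assay medium (DMSO ≤0.2%). Tested over 10^-4 to 10^-8 M, five replicates per concentration, assay repeated at least three times. Response at the optimal concentration expressed relative to BAP at its optimum (set to 100).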

In a further test the test system is HOS. The test can be described thus: Antitumor activity against human HOS cells after 72 hrs by Calcein AM assay. Type of test: functional, cell-based. Put shortly: as §1
The subject of test [3] is Triticum aestivum. The test can be described thus: Cytokinin activity in wheat assessed as retention of chlorophyll in excised wheat leaves at 0.1 mmol/L relative to 6-Benzylaminopurine by senescence assay. In kind it is functional. Put shortly:
(§3)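 Senescence assay measuring chlorophyll retention in excised wheat leaves. DMSO stocks brought to 10^-3 M with water, then diluted in assay medium to a final DMSO of at most 0.2%. Concentrations 10^-4 to 10^-8 M, quintuplicate, repeated at least three times. Response at the optimal concentration normalised to BAP optimum = 100.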

The subject of test [4] is Nicotiana tabacum. The test is described as follows: Cytokinin activity in tobacco assessed as stimulation of callus growth at 1 umol/L relative to 6-Benzylaminopurine. In kind it is functional. Put shortly: as §2
The test system of test [5] is Triticum aestivum. The test is described as follows: Cytokinin activity in wheat assessed as retention of chlorophyll in excised wheat leaves at 0.1 umol/L relative to 6-Benzylaminopurine by senescence assay. In kind it is functional. Put shortly: as §3
The test system of test [6] is Nicotiana tabacum. The test can be described thus: Cytokinin activity in tobacco assessed as stimulation of callus growth at 0.01 mmol/L relative to 6-Benzylaminopurine. Type of test: functional. Put shortly: as §2
Test [7] is described as follows: Cytotoxicity against mouse NIH 3T3 cells after 72 hrs by Calcein AM assay. Type of test: cell-based. As to conditions: NIH3T3, 72 h. Put shortly:
as §1

Test [8] relates to Triticum aestivum. The test is described as follows: Cytokinin activity in wheat assessed as retention of chlorophyll in excised wheat leaves at 0.01 mmol/L relative to 6-Benzylaminopurine by senescence assay. Type of test: functional. Put shortly: as §3

pIC50: −log10 of the molar value.

Broadly, the pIC50 is the negative decadic logarithm of the IC50, by convention in mol/L.

`Cc1ccc(O)c(CNc2ncnc3c2ncn3[C@@H]2O[C@H](CO)[C@@H](O)[C@H]2O)c1`: the negative logarithm of the IC50 (pIC50) with HL-60 is 4.82; with CCRF-CEM it was 5.72; in the test on K562, 4.78; in the test with G-361, less than 3.78; in the test on B16 it was less than 3.78; in test [2], less than 3.78. Moreover, the pIC50 in the test on HOS was less than 3.78. Also, the figures for the Activity with Nicotiana tabacum [1], in the test with Amaranthus and in the test with Triticum aestivum [3] were 7%, 58% and 164%, respectively.
With `OC[C@H]1O[C@@H](n2cnc3c(NCc4ccc(O)c(O)c4)ncnc32)[C@H](O)[C@@H]1O`, the Activity with Nicotiana tabacum [4] turned out to be 4%; in the test with Amaranthus, 8%; in the test on Triticum aestivum [5], 17%.
As for `OC[C@H]1O[C@@H](n2cnc3c(NCc4ccccc4Br)ncnc32)[C@H](O)[C@@H]1O`, the negative logarithm of the IC50 (pIC50) was 5.18 with HL-60; 4.91 in the test with CCRF-CEM; less than 3.78 in test [7]; 5.00 in the test on K562; less than 3.78 with G-361; less than 3.78 in the test on B16. Further, the pIC50 (in test [2]; with HOS) was less than 3.78 throughout. The Activity with Nicotiana tabacum [6] was 100%; with Triticum aestivum [8], 86%; in the test on Amaranthus it was 147%.

Source of the values: ChEMBL document CHEMBL1143049, “Preparation, biological activity and endogenous occurrence of N6-benzyladenosines” (Bioorg Med Chem, 2007).
